{"source": "ChEMBL document CHEMBL1124965", "about": "“Synthesis and dopamine agonist properties of (+-)-trans-3,4,4a,10b-tetrahydro-4-propyl-2H,5H-[1]benzopyrano [4,3-b]-1,4-oxazin-9-ol and its enantiomers” (J Med Chem, 1990)", "key": {"[1]": {"system": "Rattus norvegicus", "test": "Inhibition of locomotor activity (LMA) in rats generated from four doses of 5-12 animals per dose (dose administered subcutaneously)", "conditions": "sc"}, "[2]": {"system": "Rattus norvegicus", "test": "Reversal of reserpine-induced depression in rat (dose administered subcutaneously) Values generated from three doses; 5-10 rats were used per dose.", "conditions": "sc"}, "[3]": {"system": "Rattus norvegicus", "test": "Inhibition of gamma-butyrolactone-stimulated DOPA synthesis in the corpus striatum of rats (2 mg/kg administered intraperitoneally)", "format": "functional", "outline": "(§1)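 Male Long-Evans rats dosed 30 min before GBL (750 mg/kg ip) plus decarboxylase inhibitor NSD 1015 (100 mg/kg ip); killed 30 min later. Striatal DOPA measured by HPLC with electrochemical detection. Expressed as percentage reversal versus GBL/NSD 1015-treated animals; N = 4–5.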"}, "[4]": {"system": "Rattus norvegicus", "test": "Inhibition of gamma-butyrolactone-stimulated DOPA synthesis in the corpus striatum of rats (dose administered subcutaneously)", "format": "functional", "conditions": "sc", "outline": "as §1"}, "[5]": {"system": "Mus musculus", "test": "Inhibition of locomotor activity (LMA) in mice by the compound administered intraperitoneally.", "format": "functional", "outline": "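Spontaneous exploratory locomotor activity in mice after ip dosing; ED50 derived from four doses with at least three animals per dose.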"}, "[6]": {"system": "Rattus norvegicus", "test": "Inhibition of dopamine neuronal firing activity in the rat substantia nigra DA neutrons (0.25 mg/kg administered intraperitoneally)", "format": "functional", "outline": "(§2)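 Chloral hydrate-anesthetized rats; zona compacta DA cells recorded, identified by waveform and firing pattern, site confirmed histologically. Drug given ip via indwelling catheter. Baseline is the mean of the 2 min before injection; effect is the mean over the 1-min period of maximal inhibition; percent decrease, N = 3–4 cells.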"}, "[7]": {"target": "T1, D(2) dopamine receptor (Rattus norvegicus, UniProt P61169)", "T1 sequence (P61169 whole entry)": "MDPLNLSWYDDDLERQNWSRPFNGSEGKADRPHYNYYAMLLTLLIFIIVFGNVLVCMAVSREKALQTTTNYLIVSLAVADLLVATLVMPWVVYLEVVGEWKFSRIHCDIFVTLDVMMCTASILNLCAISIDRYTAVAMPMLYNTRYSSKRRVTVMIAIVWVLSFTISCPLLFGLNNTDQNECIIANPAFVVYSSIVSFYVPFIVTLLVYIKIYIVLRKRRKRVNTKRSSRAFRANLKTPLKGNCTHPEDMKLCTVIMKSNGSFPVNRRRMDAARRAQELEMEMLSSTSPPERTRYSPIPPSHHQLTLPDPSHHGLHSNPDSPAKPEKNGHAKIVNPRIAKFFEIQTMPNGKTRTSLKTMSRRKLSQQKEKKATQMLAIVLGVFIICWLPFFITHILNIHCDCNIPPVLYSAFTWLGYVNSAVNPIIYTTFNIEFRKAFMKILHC", "test": "Affinity for [3H]N-propylnorapomorphine (NPA) Dopamine receptor D2"}, "[8]": {"system": "Rattus norvegicus", "test": "Inhibition of dopamine neuronal firing activity in the rat substantia nigra DA neutrons (2.2 mg/kg administered intraperitoneally)", "format": "functional", "outline": "as §2"}, "[9]": {"target": "T1, D(2) dopamine receptor", "test": "Concentration inhibiting specific binding of [3H]haloperidol to Dopamine receptor D2 from rat striatal brain."}, "[10]": {"system": "Rattus norvegicus", "test": "Inhibition of locomotor activity (LMA) in rats generated from four doses of 5-12 animals per dose (dose administered po)"}, "[11]": {"system": "Rattus norvegicus", "test": "Reversal of reserpine-induced depression in rat (dose administered subcutaneously)", "format": "functional", "conditions": "sc", "outline": "(§3)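 Rats pretreated with reserpine 5 mg/kg 24 h before testing; drug given sc and reversal of spontaneous locomotor inhibition measured; ED50 derived from three doses with 5–10 rats per dose.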"}, "[12]": {"system": "Rattus norvegicus", "test": "Inhibition of gamma-butyrolactone-stimulated DOPA synthesis in the corpus striatum of rats (30 mg/kg administered intraperitoneally)", "format": "functional", "outline": "as §1"}, "[13]": {"organism": "Rattus norvegicus", "test": "Inhibition of gamma-butyrolactone-stimulated DOPA synthesis in the corpus striatum of rats", "format": "functional", "outline": "as §1"}, "[14]": {"system": "Rattus norvegicus", "test": "Reversal of reserpine-induced depression in rat (dose administered subcutaneously) Values generated from three doses;5-10 rats were used per dose.", "format": "functional", "conditions": "sc", "outline": "as §3"}, "[15]": {"conditions": "Mus musculus, ip, read-out: ED50"}}}
{"smiles": "CN1CCc2cccc3c2[C@H]1Cc1ccc(O)c(O)c1-3", "note": "[APOMORPHINE]", "values": [{"measurement": "ED50", "setting": "[1]", "value": 0.021, "unit": "mg/kg"}, {"measurement": "ED50", "setting": "[2]", "value": 0.096, "unit": "mg/kg"}, {"measurement": "Increase", "setting": "[3]", "value": 100, "unit": "%"}, {"measurement": "ED50", "setting": "[4]", "value": 0.06, "unit": "mg/kg"}, {"measurement": "ED50", "setting": "[5]; [15]", "value": 0.3, "unit": "mg/kg"}, {"measurement": "Decrease", "setting": "[6]", "value": 100, "unit": "%"}]}
{"smiles": "CCCN1CCO[C@@H]2c3cc(O)ccc3OC[C@H]21", "values": [{"measurement": "IC50", "setting": "[7]", "value": 0.123, "unit": "µM"}, {"measurement": "ED50", "setting": "[1]", "value": 0.03, "unit": "mg/kg"}, {"measurement": "Decrease", "setting": "[8]", "value": 100, "unit": "%"}, {"measurement": "IC50", "setting": "[9]", "value": 0.409, "unit": "µM"}, {"measurement": "ED50", "setting": "[10]", "value": 5.8, "unit": "mg/kg"}, {"measurement": "ED50", "setting": "[11]", "value": 6.25, "unit": "mg/kg"}, {"measurement": "Percent reversal of GBL-stimulated DOPA synthesis", "setting": "[12]", "value": 88.4, "unit": "%"}, {"measurement": "Dose", "setting": "[13]", "value": 100, "unit": "%"}, {"measurement": "ED50", "setting": "[4]", "value": 0.03, "unit": "mg/kg"}, {"measurement": "ED50", "setting": "[5]", "value": 5.4, "unit": "mg/kg"}]}
{"smiles": "CCCN1CCO[C@H]2c3cc(O)ccc3OC[C@@H]21", "values": [{"measurement": "Decrease", "setting": "[8]", "value": 9, "unit": "%"}, {"measurement": "IC50", "setting": "[9]", "value": "> 100", "unit": "µM"}, {"measurement": "Percent reversal of GBL-stimulated DOPA synthesis", "setting": "[12]", "value": 0, "unit": "%"}, {"measurement": "ED50", "setting": "[5]; [15]", "value": "> 30", "unit": "mg/kg"}]}
{"smiles": "CCCN(CCC)C1COc2ccc(O)cc2C1", "note": "(stereo not given)", "values": [{"measurement": "ED50", "setting": "[1]", "value": 0.17, "unit": "mg/kg"}, {"measurement": "Decrease", "setting": "[8]", "value": 100, "unit": "%"}, {"measurement": "Percent reversal of GBL-stimulated DOPA synthesis", "setting": "[12]", "value": 100, "unit": "%"}, {"measurement": "ED50", "setting": "[4]", "value": 0.04, "unit": "mg/kg"}, {"measurement": "ED50", "setting": "[5]; [15]", "value": 11.3, "unit": "mg/kg"}, {"measurement": "ED50", "setting": "[14]", "value": 13.4, "unit": "mg/kg"}]}
{"smiles": "CCCN1CCO[C@@H]2c3cc(O)ccc3OC[C@H]21", "note": "(racemic)", "values": [{"measurement": "Decrease", "setting": "[8]", "value": 99, "unit": "%"}, {"measurement": "IC50", "setting": "[9]", "value": 0.9, "unit": "µM"}, {"measurement": "Percent reversal of GBL-stimulated DOPA synthesis", "setting": "[12]", "value": 61.8, "unit": "%"}, {"measurement": "ED50", "setting": "[5]", "value": 11, "unit": "mg/kg"}]}
